14 compounds from ChEMBL document CHEMBL2417357, “Synthesis and antiprotozoal activities of benzyl phenyl ether diamidine derivatives” (Eur J Med Chem, 2013) can be followed below.

The term IC50 denotes the concentration needed to halve the response being measured. High values mean weaker potency, low ones greater potency.

Active and inactive are the calls of the source. No cut-off for these calls is given here.

System in the first series: not listed separately
Description: Selectivity index, ratio of IC50 for rat L6 cells to IC50 for Trypanosoma brucei rhodesiense STIB900. Type of series: toxicity, cell-based. Conditions: read-out: Ratio IC50. The gist of the method: (§1)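 SI = IC50 in rat L6 myoblasts / IC50 against the parasite (T. b. rhodesiense STIB900 or P. falciparum K1). Each IC50 is the average of duplicate determinations.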
Regarding `CO/N=C(\N)c1ccc(COc2ccc(/C(N)=N/OC)cc2I)cc1.Cl.Cl`, the selectivity ratio came to 2.

As for `Cl.Cl.Cl.Cl.N/C(=N\O)c1cccc(COc2c(Cl)cc(/C(N)=N/O)cc2Cl)c1`, the selectivity ratio is below 1.

Consider `N=C(N)c1cccc(COc2cccc([N+](=O)[O-])c2)c1`, for which the selectivity ratio stood at 14.

As to `CO/N=C(\N)c1ccc(COc2ccc(/C(N)=N/OC)cc2Br)cc1.Cl.Cl`, the selectivity ratio was found to be 5.

As for `N=C(N)c1cc(I)c(OCc2cccc([N+](=O)[O-])c2)c(I)c1`, the selectivity ratio is 3.

On to `N=C(N)c1ccc(COc2ccc(C(=N)N)cc2Cl)cc1`, for which the selectivity ratio stood at 147.

`N=C(N)c1ccc(OCc2ccccc2)cc1`: the selectivity ratio amounted to 69.

With `N=C(N)c1ccc(COc2ccc(N)cc2)cc1`, the selectivity ratio was above 90.

Take `N=C(N)c1cccc(COc2ccc(C(=N)N)cc2Br)c1`: the selectivity ratio was 3410.

On to `Cl.Cl.Cl.N/C(=N\O)c1cccc(COc2ccc(/C(N)=N/O)cc2Cl)c1`, for which the selectivity ratio is below 1.

System in the next series: not listed separately
Description: Selectivity index, ratio of IC50 for rat L6 cells to IC50 for amastigotes of Leishmania donovani. The class given is toxicity, cell-based. The note with it: read-out: Ratio IC50. In short, it runs like this:
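SI = IC50 in rat L6 myoblasts / IC50 against L. donovani MHOM/SD/62/IS-CL2D axenic amastigotes. The amastigote IC50 is the average of at least two determinations; the L6 IC50 is the average of duplicates.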
As for `Cl.Cl.Cl.Cl.N/C(=N\O)c1cccc(COc2c(Cl)cc(/C(N)=N/O)cc2Cl)c1`, the selectivity ratio was below 1.

In the case of `CO/N=C(\N)c1ccc(COc2ccc(/C(N)=N/OC)cc2Br)cc1.Cl.Cl`, the selectivity ratio is below 1.

Take `N=C(N)c1cc(I)c(OCc2cccc([N+](=O)[O-])c2)c(I)c1`: the selectivity ratio is below 1.

In the case of `CO/N=C(\N)c1ccc(COc2ccc(/C(N)=N/OC)cc2)cc1.Cl.Cl`, the selectivity ratio was found to be 2.

As to `N=C(N)c1ccc(COc2ccc(C(=N)N)cc2Cl)cc1`, the selectivity ratio is 1.

For `N=C(N)c1cccc(COc2ccc(C(=N)N)cc2Br)c1`, the selectivity ratio is 8.

Take `Cl.Cl.Cl.N/C(=N\O)c1cccc(COc2ccc(/C(N)=N/O)cc2Cl)c1`: the selectivity ratio was below 1.

Another series has as its system Leishmania donovani. Description: Antileishmanial activity against amastigotes of Leishmania donovani MHOM/SD/62/IS-CL2D. Type of series: functional, organism-based.
Conditions: not given
The gist of the method: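 Axenic amastigotes of L. donovani MHOM/SD/62/IS-CL2D; IC50 taken as the average of at least two determinations.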
`Cl.Cl.Cl.Cl.N/C(=N\O)c1cccc(COc2c(Cl)cc(/C(N)=N/O)cc2Cl)c1`: the half-inhibitory concentration (IC50) was above 100 µM.

Take `CO/N=C(\N)c1ccc(COc2ccc(/C(N)=N/OC)cc2Br)cc1.Cl.Cl`: the IC50 is above 100 µM.

Take `N=C(N)c1cc(I)c(OCc2cccc([N+](=O)[O-])c2)c(I)c1`: the IC50 is 34.3 µM.

`CO/N=C(\N)c1ccc(COc2ccc(/C(N)=N/OC)cc2)cc1.Cl.Cl` returned an IC50 above 100 µM.

`N=C(N)c1ccc(COc2ccc(C(=N)N)cc2Cl)cc1`: the midpoint of inhibition, the IC50, lay at 2.89 µM.

Regarding `N=C(N)c1cccc(COc2ccc(C(=N)N)cc2Br)c1`, the IC50 was found to be 1.86 µM.

Regarding `Cl.Cl.Cl.N/C(=N\O)c1cccc(COc2ccc(/C(N)=N/O)cc2Cl)c1`, the IC50 was above 100 µM.

Another series has as its system Trypanosoma brucei rhodesiense. As to the kind of experiment: Antitrypanosomal activity against Trypanosoma brucei rhodesiense STIB900 after 72 hrs by Alamar blue assay. Type of series: functional, organism-based. Conditions: STIB900, 72 h. (The colour change of resazurin is a common sign of viable cells or microbes.)
With `CO/N=C(\N)c1ccc(COc2ccc(/C(N)=N/OC)cc2I)cc1.Cl.Cl`, the concentration for half-maximal inhibition (IC50) is 50.4 µM.

The compound `Cl.Cl.Cl.Cl.N/C(=N\O)c1cccc(COc2c(Cl)cc(/C(N)=N/O)cc2Cl)c1` returned an IC50 of 26.4 µM.

In turn, `N=C(N)c1cccc(COc2cccc([N+](=O)[O-])c2)c1` registered an IC50 of 7.28 µM.

In turn, `CO/N=C(\N)c1ccc(COc2ccc(/C(N)=N/OC)cc2Br)cc1.Cl.Cl` registered an IC50 of 18.8 µM.

Regarding `N=C(N)c1cc(I)c(OCc2cccc([N+](=O)[O-])c2)c(I)c1`, the IC50 worked out at 2.66 µM.

As to `CO/N=C(\N)c1ccc(COc2ccc(/C(N)=N/OC)cc2)cc1.Cl.Cl`, the IC50 was above 224 µM.

Compound `N=C(N)c1ccc(COc2ccc(C(=N)N)cc2Cl)cc1` yielded an IC50 of 0.022 µM.

`N=C(N)c1ccc(OCc2ccccc2)cc1` had an IC50 of 1.84 µM.

`N=C(N)c1ccc(COc2ccc(N)cc2)cc1` came in with an IC50 of 3 µM.

With `N=C(N)c1cccc(COc2ccc(C(=N)N)cc2Br)c1`, the IC50 was 0.005 µM.

`Cl.Cl.Cl.N/C(=N\O)c1cccc(COc2ccc(/C(N)=N/O)cc2Cl)c1` yielded an IC50 of 49.2 µM.

The next series has as its system Plasmodium falciparum. Description: Antiplasmodial activity against chloroquine-resistant Plasmodium falciparum K1. The class given is functional, organism-based.
Conditions: not given
In short, it runs like this: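 Chloroquine-resistant K1 strain tested in vitro. IC50 is the average of duplicate determinations.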
As for `C[C@@H]1CC[C@H]2[C@@H](C)C(=O)O[C@@H]3O[C@@]4(C)CC[C@@H]1[C@]32OO4` [ARTEMISININ], it took 0.0041 µM to reach half-maximal inhibition (IC50).

`CO/N=C(\N)c1ccc(COc2ccc(/C(N)=N/OC)cc2I)cc1.Cl.Cl`: the IC50 is above 10.3 µM.

`Cl.Cl.Cl.Cl.N/C(=N\O)c1cccc(COc2c(Cl)cc(/C(N)=N/O)cc2Cl)c1` showed an IC50 of 11.5 µM.

With `N=C(N)c1cccc(COc2cccc([N+](=O)[O-])c2)c1`, the IC50 is above 3.07 µM.

The compound `CO/N=C(\N)c1ccc(COc2ccc(/C(N)=N/OC)cc2Br)cc1.Cl.Cl` registered an IC50 above 10.2 µM.

Regarding `N=C(N)c1cc(I)c(OCc2cccc([N+](=O)[O-])c2)c(I)c1`, the IC50 is 0.296 µM.

In turn, `CO/N=C(\N)c1ccc(COc2ccc(/C(N)=N/OC)cc2)cc1.Cl.Cl` showed an IC50 of 5.78 µM.

Turning to `N=C(N)c1ccc(COc2ccc(C(=N)N)cc2Cl)cc1`, inhibition was half-maximal at 0.006 µM (IC50).

The compound `N=C(N)c1ccc(OCc2ccccc2)cc1` came in with an IC50 above 3.56 µM.

The compound `N=C(N)c1ccc(COc2ccc(N)cc2)cc1` registered an IC50 of 2.56 µM.

In turn, `N=C(N)c1cccc(COc2ccc(C(=N)N)cc2Br)c1` came in with an IC50 of 0.052 µM.

The compound `Cl.Cl.Cl.N/C(=N\O)c1cccc(COc2ccc(/C(N)=N/O)cc2Cl)c1` registered an IC50 above 11.2 µM.

The subject of a further series is L6. As to the kind of experiment: Cytotoxicity against rat L6 cells after 72 hrs by Alamar blue assay. The class given is cell-based. Conditions: L6, 72 h. The gist of the method:
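Rat L6 myoblast cells; cytotoxic IC50 taken as the average of duplicate determinations.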
Turning to `C[C@@H]1CC[C@H]2[C@@H](C)C(=O)O[C@@H]3O[C@@]4(C)CC[C@@H]1[C@]32OO4` [ARTEMISININ], the IC50 is above 319 µM.

For `CO/N=C(\N)c1ccc(COc2ccc(/C(N)=N/OC)cc2I)cc1.Cl.Cl`, the IC50 was found to be 86.6 µM.

As for `Cl.Cl.Cl.Cl.N/C(=N\O)c1cccc(COc2c(Cl)cc(/C(N)=N/O)cc2Cl)c1`, the midpoint of inhibition, the IC50, lay at 14.4 µM.

As to `N=C(N)c1cccc(COc2cccc([N+](=O)[O-])c2)c1`, half-maximal inhibition (IC50) required 104 µM.

As for `CO/N=C(\N)c1ccc(COc2ccc(/C(N)=N/OC)cc2Br)cc1.Cl.Cl`, the IC50 came to 101 µM.

As to `N=C(N)c1cc(I)c(OCc2cccc([N+](=O)[O-])c2)c(I)c1`, it took 7.72 µM to reach half-maximal inhibition (IC50).

The compound `CO/N=C(\N)c1ccc(COc2ccc(/C(N)=N/OC)cc2)cc1.Cl.Cl` had an IC50 above 224 µM.

Take `N=C(N)c1ccc(COc2ccc(C(=N)N)cc2Cl)cc1`: half-maximal inhibition (IC50) was put at 3.2 µM.

On to `N=C(N)c1ccc(OCc2ccccc2)cc1`, for which the IC50 amounted to 127 µM.

`N=C(N)c1ccc(COc2ccc(N)cc2)cc1` showed an IC50 above 271 µM.

Take `N=C(N)c1cccc(COc2ccc(C(=N)N)cc2Br)c1`: the IC50 amounted to 15.7 µM.

In turn, `Cl.Cl.Cl.N/C(=N\O)c1cccc(COc2ccc(/C(N)=N/O)cc2Cl)c1` came in with an IC50 of 2.26 µM.

The subject of another series is Trypanosoma brucei rhodesiense. Description: Antitrypanosomal activity against Trypanosoma brucei rhodesiense STIB900 infected in NMRI mouse assessed as mean survival days at 25 mg/kg, po administered for 4 days. The class given is functional.
Conditions: not given
In short, it runs like this: (§2)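 Female NMRI mice, acute infection model with T. b. rhodesiense STIB900. Compound given as a single daily dose for four days, intraperitoneally or orally. Cure means survival to 60 days post-infection without parasitaemia relapse. Mean survival recorded in days.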
Regarding `CO/N=C(\N)c1ccc(COc2ccc(/C(N)=N/OC)cc2I)cc1.Cl.Cl`, the MSD was determined as 29.75 days.

Regarding `Cl.Cl.Cl.Cl.N/C(=N\O)c1cccc(COc2c(Cl)cc(/C(N)=N/O)cc2Cl)c1`, the MSD is above 53.25 days.

With `CO/N=C(\N)c1ccc(COc2ccc(/C(N)=N/OC)cc2Br)cc1.Cl.Cl`, the MSD was above 32.5 days.

As to `CO/N=C(\N)c1ccc(COc2ccc(/C(N)=N/OC)cc2)cc1.Cl.Cl`, the MSD worked out at 13.25 days.

On to `Cl.Cl.Cl.N/C(=N\O)c1cccc(COc2ccc(/C(N)=N/O)cc2Cl)c1`, for which the MSD was above 39 days.

The next series deals with Trypanosoma brucei rhodesiense. As to the kind of experiment: Antitrypanosomal activity against Trypanosoma brucei rhodesiense STIB900 infected in NMRI mouse assessed as cured animal at 25 mg/kg, po administered for 4 days. The class given is functional, organism-based. Also on record: dose 25 mg/kg.
Conditions: not given
The gist of the method: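 Acute model in female NMRI mice infected with T. b. rhodesiense STIB900. Single daily doses given for four days, intraperitoneally or orally. Mice surviving 60 days post-infection without parasitaemia relapse counted as cured; result reported as cured/infected out of 4 mice per group, with mean survival in days.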
As to `CO/N=C(\N)c1ccc(COc2ccc(/C(N)=N/OC)cc2I)cc1.Cl.Cl`, the result was inactive.

On to `CO/N=C(\N)c1ccc(COc2ccc(/C(N)=N/OC)cc2)cc1.Cl.Cl`, for which the outcome was inactive.

The next series relates to Trypanosoma brucei rhodesiense. Description: Antitrypanosomal activity against Trypanosoma brucei rhodesiense STIB900 infected in NMRI mouse assessed as mean survival days at 5 mg/kg, ip administered for 4 days. Type of series: functional. Conditions: route intraperitoneal. The gist of the method: as §2
Take `N=C(N)c1ccc(OCCCCCOc2ccc(C(=N)N)cc2)cc1` [PENTAMIDINE]: the MSD is above 38 days.

With `N=C(N)c1ccc(COc2ccc(C(=N)N)cc2Cl)cc1`, the MSD is above 51 days.

As to `N=C(N)c1ccc(-c2ccc(-c3ccc(C(=N)N)cc3)o2)cc1` [FURAMIDINE], the MSD was above 46 days.

On to `N=C(N)c1cccc(COc2ccc(C(=N)N)cc2Br)c1`, for which the MSD was above 37.5 days.

System in another series: not listed separately
As to the kind of experiment: Selectivity index, ratio of IC50 for rat L6 cells to IC50 for chloroquine-resistant Plasmodium falciparum K1. The class given is toxicity, cell-based. The note with it: read-out: Ratio IC50. In short, it runs like this: as §1
Regarding `CO/N=C(\N)c1ccc(COc2ccc(/C(N)=N/OC)cc2I)cc1.Cl.Cl`, the selectivity ratio is below 8.

As to `Cl.Cl.Cl.Cl.N/C(=N\O)c1cccc(COc2c(Cl)cc(/C(N)=N/O)cc2Cl)c1`, the selectivity ratio came out at 1.

Regarding `N=C(N)c1cccc(COc2cccc([N+](=O)[O-])c2)c1`, the selectivity ratio was below 34.

For `CO/N=C(\N)c1ccc(COc2ccc(/C(N)=N/OC)cc2Br)cc1.Cl.Cl`, the selectivity ratio is below 10.

Take `N=C(N)c1cc(I)c(OCc2cccc([N+](=O)[O-])c2)c(I)c1`: the selectivity ratio worked out at 26.

With `N=C(N)c1ccc(COc2ccc(C(=N)N)cc2Cl)cc1`, the selectivity ratio is 552.

As to `N=C(N)c1ccc(OCc2ccccc2)cc1`, the selectivity ratio was below 36.

Take `N=C(N)c1ccc(COc2ccc(N)cc2)cc1`: the selectivity ratio was above 106.

Consider `N=C(N)c1cccc(COc2ccc(C(=N)N)cc2Br)c1`, for which the selectivity ratio is 302.

As to `Cl.Cl.Cl.N/C(=N\O)c1cccc(COc2ccc(/C(N)=N/O)cc2Cl)c1`, the selectivity ratio is below 1.
